In brackets after ≈: the same amount, converted by molar mass.
Tests used:
Type in all cases: functional
Enterococcus faecalis = assay: Antibacterial activity against Enterococcus faecalis ATCC 29212 by microbroth dilution technique
Method in brief: (§1)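 MIC, taken as the lowest drug concentration that prevents visible growth, determined by broth microdilution following the National Committee for Clinical and Laboratory Standards method. Strains were reference strains from the American Type Culture Collection or clinical isolates from the hospital culture collection.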

Staphylococcus aureus [1] = assay: Antibacterial activity against multidrug-resistant Staphylococcus aureus clinical isolates by microbroth dilution technique
Pseudomonas aeruginosa [2] = assay: Antibacterial activity against multidrug-resistant Pseudomonas aeruginosa clinical isolates by microbroth dilution technique
Staphylococcus aureus [3] = assay: Antibacterial activity against Staphylococcus aureus ATCC 25923 by microbroth dilution technique; method in brief: as §1
Escherichia coli = assay: Antibacterial activity against Escherichia coli ATCC 25922 by microbroth dilution technique; method in brief: as §1
Pseudomonas aeruginosa [4] = assay: Antibacterial activity against Pseudomonas aeruginosa ATCC 27853 by microbroth dilution technique
Method in brief: (§2)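 Broth microdilution run to the National Committee for Clinical and Laboratory Standards method. MIC is taken as the lowest drug concentration that prevents visible bacterial growth. Strains were clinical isolates from a hospital culture collection or ATCC reference strains.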

Streptococcus pneumoniae [5] = assay: Antibacterial activity against Streptococcus pneumoniae ATCC 49619 by microbroth dilution technique; method in brief: as §2
[6] = test system: Staphylococcus epidermidis; assay: Antibacterial activity against Staphylococcus epidermidis ATCC 12228 by microbroth dilution technique; method in brief: as §1
Streptococcus pneumoniae [7] = assay: Antibacterial activity against multidrug-resistant Streptococcus pneumoniae clinical isolates by microbroth dilution technique
[8] = Enterococcus faecalis, ATCC 29212, read-out: MIC
[9] = Pseudomonas aeruginosa, read-out: MIC
[10] = Staphylococcus aureus, ATCC 25923, read-out: MIC
[11] = Escherichia coli, ATCC 25922, read-out: MIC
[12] = Pseudomonas aeruginosa, ATCC 27853, read-out: MIC
[13] = Streptococcus pneumoniae, ATCC 49619, read-out: MIC
[14] = Staphylococcus epidermidis, ATCC 12228, read-out: MIC
[15] = Streptococcus pneumoniae, read-out: MIC

Compound | MIC (Enterococcus faecalis; [8]) [µg/mL] | MIC (Staphylococcus aureus [1]) [µg/mL] | MIC (Pseudomonas aeruginosa [2]; [9]) [µg/mL] | MIC (Staphylococcus aureus [3]; [10]) [µg/mL] | MIC (Escherichia coli; [11]) [µg/mL] | MIC (Pseudomonas aeruginosa [4]; [12]) [µg/mL] | MIC (Streptococcus pneumoniae [5]; [13]) [µg/mL] | MIC [6, 14] [µg/mL] | MIC (Streptococcus pneumoniae [7]; [15]) [µg/mL] | MIC (Enterococcus faecalis) [µg/mL] | MIC (Staphylococcus aureus [3]) [µg/mL] | MIC (Escherichia coli) [µg/mL] | MIC (Pseudomonas aeruginosa [4]) [µg/mL] | MIC (Streptococcus pneumoniae [5]) [µg/mL] | MIC [6] [µg/mL] | MIC (Streptococcus pneumoniae [7]) [µg/mL] | MIC (Pseudomonas aeruginosa [2]) [µg/mL]
O=C(O)c1cn(C2CC2)c2nc(N3CC4CC3CS4)c(F)cc2c1=O (stereo not given) | 0.125 (≈ 0.346 µM) | > 32 | 32 (≈ 88.5 µM) | 0.016 (≈ 0.0443 µM) | 0.125 (≈ 0.346 µM) | 2 (≈ 5.53 µM) | 0.031 (≈ 0.0858 µM) | 0.125 (≈ 0.346 µM) | 0.031 (≈ 0.0858 µM) |  |  |  |  |  |  |  | 
O=C(O)c1cn(C2CC2)c2nc(N3C[C@@H](O)[C@H](O)C3)c(F)cc2c1=O | 2 (≈ 5.73 µM) | > 32 | 32 (≈ 91.6 µM) | 4 (≈ 11.5 µM) | 4 (≈ 11.5 µM) | 32 (≈ 91.6 µM) | 2 (≈ 5.73 µM) | > 32 | 2 (≈ 5.73 µM) |  |  |  |  |  |  |  | 
CC(C)(C)OC(=O)N1CC2CC1CN2c1nc2c(cc1F)c(=O)c(C(=O)O)cn2C1CC1 (stereo not given) | 0.5 (≈ 1.12 µM) | > 32 | 32 (≈ 72 µM) | 0.25 (≈ 0.562 µM) | 4 (≈ 9 µM) | 32 (≈ 72 µM) | 2 (≈ 4.5 µM) | 4 (≈ 9 µM) | 0.5 (≈ 1.12 µM) |  |  |  |  |  |  |  | 
O=C(O)c1cn(C2CC2)c2nc(N3CCC[C@H]3Cn3cc(CO)nn3)c(F)cc2c1=O | 4 (≈ 9.34 µM) | > 32 | 32 (≈ 74.7 µM) | 32 (≈ 74.7 µM) | 32 (≈ 74.7 µM) | 32 (≈ 74.7 µM) | 8 (≈ 18.7 µM) | 32 (≈ 74.7 µM) | 4 (≈ 9.34 µM) |  |  |  |  |  |  |  | 
C[C@@H](O)[C@@H]1C[C@@H](O)CN1c1nc2c(cc1F)c(=O)c(C(=O)O)cn2C1CC1 | 2 (≈ 5.3 µM) | > 32 | 32 (≈ 84.8 µM) | 32 (≈ 84.8 µM) | 16 (≈ 42.4 µM) | 32 (≈ 84.8 µM) | 2 (≈ 5.3 µM) | > 32 | 8 (≈ 21.2 µM) |  |  |  |  |  |  |  | 
C[C@H](O)[C@@H]1C[C@@H](O)CN1c1nc2c(cc1F)c(=O)c(C(=O)O)cn2C1CC1 | 4 (≈ 10.6 µM) | > 32 | 32 (≈ 84.8 µM) | 16 (≈ 42.4 µM) | 8 (≈ 21.2 µM) | 32 (≈ 84.8 µM) | 1 (≈ 2.65 µM) | 32 (≈ 84.8 µM) | 2 (≈ 5.3 µM) |  |  |  |  |  |  |  | 
O=C(O)c1cn(C2CC2)c2nc(N3CC4CC3CS4(=O)=O)c(F)cc2c1=O (stereo not given) | 0.063 (≈ 0.16 µM) | > 32 | 32 (≈ 81.3 µM) | 0.016 (≈ 0.0407 µM) | 0.125 (≈ 0.318 µM) | 8 (≈ 20.3 µM) | 0.063 (≈ 0.16 µM) | 0.5 (≈ 1.27 µM) | 0.031 (≈ 0.0788 µM) |  |  |  |  |  |  |  | 
COC(=O)[C@@H]1C[C@@H](n2cc(CO)nn2)CN1c1nc2c(cc1F)c(=O)c(C(=O)O)cn2C1CC1 | 0.5 (≈ 1.06 µM) | > 32 | > 32 | 4 (≈ 8.47 µM) | 4 (≈ 8.47 µM) | 32 (≈ 67.7 µM) | 1 (≈ 2.12 µM) | 8 (≈ 16.9 µM) | 1 (≈ 2.12 µM) |  |  |  |  |  |  |  | 
COC(=O)[C@@H]1C[C@@H](O)CN1c1nc2c(cc1F)c(=O)c(C(=O)O)cn2C1CC1 | 1 (≈ 2.56 µM) | > 32 | 32 (≈ 81.8 µM) | 2 (≈ 5.11 µM) | 8 (≈ 20.4 µM) | 32 (≈ 81.8 µM) | 0.5 (≈ 1.28 µM) | 16 (≈ 40.9 µM) | 0.5 (≈ 1.28 µM) |  |  |  |  |  |  |  | 
O=C(O)c1cn(C2CC2)c2nc(N3C[C@H](O)C[C@H]3CO)c(F)cc2c1=O | 4 (≈ 11 µM) | > 32 | 32 (≈ 88.1 µM) | 16 (≈ 44 µM) | 32 (≈ 88.1 µM) | 32 (≈ 88.1 µM) | 8 (≈ 22 µM) | > 32 | 8 (≈ 22 µM) |  |  |  |  |  |  |  | 
O=C(O)c1cn(C2CC2)c2nc(N3CCC[C@H]3Cn3cc(-c4ccccc4)nn3)c(F)cc2c1=O | 4 (≈ 8.43 µM) |  |  | 1 (≈ 2.11 µM) | > 32 | > 32 |  | > 32 |  |  |  |  |  |  |  |  | 
O=C(O)c1cn(C2CC2)c2nc(N3CCC[C@H]3CO)c(F)cc2c1=O | 0.5 (≈ 1.44 µM) | > 32 | 32 (≈ 92.1 µM) | 0.5 (≈ 1.44 µM) | 2 (≈ 5.76 µM) | 32 (≈ 92.1 µM) | 0.5 (≈ 1.44 µM) | 8 (≈ 23 µM) | 0.5 (≈ 1.44 µM) |  |  |  |  |  |  |  | 
COC(=O)[C@@H]1C[C@@H](n2cc(Cc3ccccc3)nn2)CN1c1nc2c(cc1F)c(=O)c(C(=O)O)cn2C1CC1 | 16 (≈ 30 µM) | > 32 | 32 (≈ 60.1 µM) | > 32 | 32 (≈ 60.1 µM) | 32 (≈ 60.1 µM) | 4 (≈ 7.51 µM) | > 32 | 8 (≈ 15 µM) |  |  |  |  |  |  |  | 
O=C(O)c1cn(C2CC2)c2nc(N3CC4CC3C[S+]4[O-])c(F)cc2c1=O (stereo in doubt; 6.26) |  |  | 32 (≈ 84.8 µM) |  |  |  |  |  |  | 0.25 (≈ 0.662 µM) | 1 (≈ 2.65 µM) | 0.5 (≈ 1.32 µM) | 16 (≈ 42.4 µM) | 0.125 (≈ 0.331 µM) | 1 (≈ 2.65 µM) | 0.125 (≈ 0.331 µM) | 
O=C(O)c1cn(C2CC2)c2nc(N3CC4CC3C[S+]4[O-])c(F)cc2c1=O (stereo in doubt; 6.28) |  | > 32 |  |  | 1 (≈ 2.65 µM) | 32 (≈ 84.8 µM) |  |  | 0.25 (≈ 0.662 µM) | 1 (≈ 2.65 µM) | 4 (≈ 10.6 µM) |  |  | 0.5 (≈ 1.32 µM) | 4 (≈ 10.6 µM) |  | 32 (≈ 84.8 µM)
O=C(O)c1cn(C2CC2)c2cc(N3CCNCC3)c(F)cc2c1=O [CIPROFLOXACIN] | 0.5 (≈ 1.51 µM) |  |  |  |  |  |  | 0.5 (≈ 1.51 µM) |  |  |  |  |  |  |  |  | 
CN[C@H](CC(C)C)C(=O)N[C@H]1C(=O)N[C@@H](CC(N)=O)C(=O)N[C@H]2C(=O)N[C@H]3C(=O)N[C@H](C(=O)N[C@H](C(=O)O)c4cc(O)cc(O)c4-c4cc3ccc4O)[C@H](O)c3ccc(c(Cl)c3)Oc3cc2cc(c3O[C@@H]2O[C@H](CO)[C@@H](O)[C@H](O)[C@H]2O[C@H]2C[C@](C)(N)[C@H](O)[C@H](C)O2)Oc2ccc(cc2Cl)[C@H]1O [VANCOMYCIN] | 0.5 (≈ 0.345 µM) |  |  |  |  |  | 1 (≈ 0.69 µM) |  | 2 (≈ 1.38 µM) |  |  |  |  |  |  |  | 

From ChEMBL document CHEMBL1152380, “The synthesis and biological evaluation of a novel series of C7 non-basic substituted fluoroquinolones as antibacterial agents” (2009)
